For 6 compounds, IC50 and Stability results are on record in ChEMBL document CHEMBL4392855, “Scaffold hopping of fused piperidine-type NK3 receptor antagonists to reduce environmental impact” (Bioorg Med Chem, 2019).

Data set [1] concerns the target T1, Neuromedin-K receptor (Homo sapiens, UniProt P29371).
T1 sequence (P29371 whole entry): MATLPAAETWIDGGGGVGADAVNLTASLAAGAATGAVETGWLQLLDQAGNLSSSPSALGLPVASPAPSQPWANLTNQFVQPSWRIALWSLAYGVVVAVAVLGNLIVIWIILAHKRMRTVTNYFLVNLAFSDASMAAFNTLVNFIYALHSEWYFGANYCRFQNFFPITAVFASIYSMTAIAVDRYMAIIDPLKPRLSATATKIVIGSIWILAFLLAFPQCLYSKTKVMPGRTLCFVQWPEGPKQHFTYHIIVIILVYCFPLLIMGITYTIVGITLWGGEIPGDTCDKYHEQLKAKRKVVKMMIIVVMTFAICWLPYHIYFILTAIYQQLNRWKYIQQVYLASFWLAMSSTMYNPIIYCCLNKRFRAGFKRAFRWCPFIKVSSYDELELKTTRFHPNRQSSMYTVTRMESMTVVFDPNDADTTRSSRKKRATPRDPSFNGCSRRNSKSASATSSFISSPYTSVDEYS
Put plainly: Antagonistic activity against NK3R (unknown origin) expressed in CHO cells assessed as inhibition of NKB-induced intracellular calcium flux by Calcium 4 assay. It counts as functional, cell-based.

The nature of data set [2]: Stability in pH 7.4 phosphate buffer assessed as compound degradation at 30 uM by HPLC analysis. It counts as physicochemical. The settings on record: pH 7.4, 30 µM.
Data set [3] can be described thus: Stability in pH 4 acetate buffer assessed as compound degradation at 30 uM by HPLC analysis. It counts as physicochemical. To be noted: pH 4, 30 µM.
A short description of data set [4]: Stability in rat serum assessed as compound degradation at 50 uM by HPLC analysis. The format is ADME, cell-free.
Data set [5] is described as follows: Stability in pH 10 carbonate buffer assessed as compound degradation at 30 uM by HPLC analysis. The format is physicochemical. The settings on record: pH 10, 30 µM.
The nature of data set [6]: Photo-stability in 50 mM pH 7.4 phosphate buffer assessed as compound degradation at 30 uM under UV-light irradiation by HPLC analysis. To be noted: pH 7.4, 30 µM. The format is physicochemical. A digest of the protocol: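 Compound at 30 μM in 50 mM phosphate buffer pH 7.4/EtOH 70:30 (0.1% DMSO) was exposed to a mercury xenon lamp (1500 W/m^2). Aliquots sampled at intervals were diluted 1:1 with MeCN and run on HPLC with 254 nm detection. Ratios were calculated from calibration curves.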

The target of data set [7] is T1, Neuromedin-K receptor. Put plainly: Antagonistic activity against NK3R (unknown origin) expressed in CHO cells assessed as inhibition of NKB-induced intracellular calcium flux under UV-light irradiation by Calcium 4 assay. The format is functional, cell-based.
Data set [8] can be described thus: Photo-stability in 50 mM pH 7.4 phosphate buffer assessed as compound degradation at 30 uM exposed to xenon lamp irrational (> 325 nm) by HPLC analysis. The format is physicochemical. The settings on record: pH 7.4, 30 µM. A digest of the protocol:
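Compound at 30 μM in 50 mM phosphate buffer pH 7.4/EtOH 70:30 (0.1% DMSO) was irradiated with a xenon arc lamp (900 W/m^2), with filters cutting wavelengths below 325 nm. Aliquots taken at intervals were diluted with MeCN and analysed by HPLC with 254 nm UV detection. Remaining amounts were taken from calibration curves.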

The structures appear in SMILES notation.

Usually IC50 stands for the concentration at which inhibition is half-maximal. Consider `C[C@H]1c2noc(-c3ccc4ccccc4n3)c2CCN1C(=O)c1ccc(F)cc1`, for which the IC50 in data set [1] was determined as 13.7 µM. Moreover, the Stability entry in data set [2], in data set [3], in data set [4] and in data set [5] was “Stable” throughout.
Consider `C[C@@H]1c2noc(-c3ccc4ccccc4n3)c2CCN1C(=O)c1ccc(F)cc1`, for which, in data set [1], the IC50 turned out to be 11.8 µM. Besides, the Stability result in data set [2], in data set [3], in data set [4] and in data set [5] was “Stable” each time.
Turning to `CC1c2onc(-c3ccc4ccccc4n3)c2CCN1C(=O)c1ccc(F)cc1` (stereo unspecified), in data set [1], the IC50 was 8.2 µM. Besides, the Stability result in data set [2], in data set [6], in data set [3], in data set [4] and in data set [5] was “Stable” throughout.
Regarding `CC1c2nnn(-c3ccc4ccccc4n3)c2CCN1C(=O)c1ccc(F)cc1` (stereo unspecified), the IC50 in data set [1] was 4.1 µM. Further, the Stability entry in data set [2], in data set [6], in data set [3], in data set [4] and in data set [5] was “Stable” in each case.
For the compound `CC1c2noc(-c3ccc4ccccc4n3)c2CCN1C(=O)c1ccc(F)cc1` (stereo unspecified), the results for the IC50 in data set [1] and in data set [7] were 10.3 µM and greater than 100 µM, respectively. For the same compound, the Stability result in data set [2] is “Stable”; in data set [6], “Unstable”; in data set [3], “Stable”; in data set [4], “Stable”; in data set [8], “Unstable”; in data set [5], “Stable”.
With `C[C@@H]1c2nnc(-c3ccc4ccccc4n3)n2CCN1C(=O)c1ccc(F)cc1`, the concentration for half-maximal inhibition (IC50) in data set [1] came out at 0.26 µM. Also, the Stability entry in data set [2], in data set [6], in data set [3], in data set [4] and in data set [5] was “Stable” in each case.
